The list is not random: actives were taken first. Their share in the collection is about 2.6%.
PolyA inh: blocks polyadenylation in yeast reporter cells; S. cerevisiae SKY197-pL101 polyadenylation reporter, beta-gal luminescence; efflux-impaired pdr1/pdr3 knockout yeast; score 100 = 6 SD above DMSO; activity score, % at 12 µM; 0.02% of 300,000 active;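 active means lowest replicate activity score at least 50, where 100 means six control SD above control mean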;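 further: yeast exposed to compound for 9 h at 30 °C; higher score means more reporter readthrough which indicates perturbed polyadenylation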
AHR activator: activators of human aryl hydrocarbon receptor | P35869 | AHR-responsive luciferase reporter cells, luminescence | activation, % at 5 µM | 2.5% of 320,000 active | AID 2796; in the data active means activation above about 47%;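 further: 0% = vehicle wells and 100% = reference agonist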
procasp7 counter: activates human procaspase-7, counter-screen for procaspase-3 activators; P55210; recombinant procaspase-7, Ac-DEVD-pNA absorbance 405 nm; D23A/D198A/D206A triple mutant, cannot self-cleave; scale: DMSO 0, 5 µM enzyme 100; activation, % at 8.5 µM; 0.093% of 330,000 active;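 active means percent activation above the screen-wide mean plus 3 SD, cut at about 25% in these data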
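Assay system: Uncleavable procaspase-7 mutant enzyme / Input: 2 µM procaspase-7 mutant as dispensed / Dosing: single nominal 8.5 µM compound dose, 0.8% DMSO final / Timing: 1 h enzyme–compound preincubation and 2 h substrate reaction, both 25 °C / Detection: p-Nitroaniline absorbance at 405 nm, read at 0 and 120 min / Replication: singlicate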
procasp3 activ: activates human procaspase-3 | recombinant procaspase-3 D3A, Ac-DEVD-pNA absorbance 405 nm | AID 463141 | activation, % at 8.5 µM | P42574 | 0.11% of 330,000 active;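 active means activation above the mean of all tested compounds plus 3 SD, cut at about 21% in these data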;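 further: 0% = DMSO alone and 100% = DMSO wells spiked with extra 5 µM PC-3 D3A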
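Compound: 8.5 µM single point, 0.8% DMSO / Material: Autoprocessing-dead procaspase-3 D3A mutant enzyme / Timing: 1 h preincubation plus 2 h reaction at 25 °C / Medium: Zinc-free HEPES/NaCl buffer with 0.01% Triton X-100 at pH 7.4 / Technique: 405 nm absorbance of p-nitroaniline, reads at 0 and 120 min / Repeats: one well per compound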
AHR act confirm: confirmation of human aryl hydrocarbon receptor activators; shares compounds with AHR activator; AID 2845; activation, % at 9 µM; 87% of 2,300 active; human cells, AHR-responsive luciferase reporter, luminescence; in the data active means activation above about 49%;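 further: HepG2 hepatoma cells carrying a DRE-driven firefly luciferase reporter; 0% = vehicle wells and 100% = reference agonist wells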
PXR counter: counter-screen for AHR activators: human PXR activators. 88% of 2,300 active. shares compounds with AHR activator. activation, % at 11.6 µM. cell-based PXR reporter, luciferase luminescence; in the data active means activation above about 11%;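 further: human hepatoma DPX-2 cells expressing full-length human PXR; 0% = DMSO and 100% = reference agonist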
The depositor's hits bear a star; · = no result given.

SMILES	PolyA inh	AHR activator	procasp7 counter	procasp3 activ	AHR act confirm	PXR counter
C=CCOn1c(C)c(C(C)=O)c2c3no[n+]([O-])c3ccc21	0	111*	-6	3	78*	85*
CCc1ccc(S(=O)(=O)Nc2ccc(-c3nc4cccnc4s3)cc2)s1	20	88*	20	17	82*	20*
CC(C)NC(=O)COc1ccc(S(=O)(=O)N2CCCC2)cc1	5	87*	-2	-2	-3	16*
CCc1sc(C(=O)N2CCN(c3ccc(F)cc3)CC2)cc1C	13	1	-6	6	·	·
Cn1ncc(Br)c1C(=O)NC1CCCCCC1	-13	·	·	·	·	·
Cc1cccc(NC(=O)CCC2CCN(C(=O)C3CC=CCC3)CC2)c1 (stereo not given)	-16	0	6	-5	·	·
C/C(=C\C(=O)c1ccccc1)NNc1nc2ccccc2s1	-38	97*	-8	-9	18	54*
COc1ccccc1N1CCN(C(=O)c2ccc(-c3nc4ccccc4s3)o2)CC1	·	25	4	1	·	·
COc1ccc(CN2CC[C@H]3C=CCc4cccc(c43)C2)cc1	·	82*	-8	2	9	26*
CCNC(=O)N1CCCC(C(=O)c2ccc(C(F)(F)F)cc2)C1 (stereo not given)	1	0	2	6	·	·
CCc1ccc(/C=N/NC(=O)c2c[nH]c3ccccc23)s1	4	85*	-1	-2	39	42*
O=C(O)c1ccc(N/N=C/C2=Cc3ccccc3OC2)cc1	9	122*	-33	-9	83*	18*
CN(C)N1C(N)=C(C#N)C(c2cccc([N+](=O)[O-])c2)C2=C1CC(C)(C)CC2=O (stereo not given)	0	·	·	·	·	·
O=C(Nc1nc(-c2ccco2)c(-c2ccco2)s1)C1CCC1	-3	106*	-2	-6	91*	25*
Cc1cc(C)n(CC(O)COc2c(C)cccc2C)n1 (stereo not given)	-7	-5	5	0	·	·
O=c1cc(CSc2nnc3ccccn23)c2c(ccc3ccccc32)o1	12	84*	3	-2	65*	29*
COc1cccc(-c2noc(-c3cccnc3)n2)c1	4	85*	4	0	134*	6
OCC1OC(Oc2c[nH]c3ccccc23)C(O)C(O)C1O (stereo not given)	-3	84*	-10	-18	26	8
CC(=O)CC(=O)Nc1ccc(Nc2ccccc2)cc1	-9	-1	0	-2	·	·
CC1CCc2nc(NC(=O)C3CC3)sc2C1 (stereo not given)	-18	135*	8	3	105*	37*
Cc1ccc2[nH]c3c(NCCCN4CCCC4=O)ncnc3c2c1	9	86*	-1	5	84*	162*
C#CCn1cccc(C(=O)Nc2ccc(OC)cc2)c1=O	-19	40	5	-6	·	·
c1csc(C2Nc3ccccc3-c3nc4ccccc4n32)c1 (stereo not given)	-8	133*	5	-2	23	112*
Cc1cc(N/N=C/c2ccncc2)c([N+](=O)[O-])cc1[N+](=O)[O-]	4	27	5	7	·	·
COc1ccc(S(=O)(=O)N(CC(=O)NN=C2CCN(C)CC2)c2cc(Cl)ccc2OC)cc1OC	-1	2	4	-4	·	·
SMILES	PolyA inh	AHR activator	procasp7 counter	procasp3 activ	AHR act confirm	PXR counter
O=c1ncn(-c2cccc(Cl)c2)c2ccccc12	12	0	5	3	·	·
O=C(OCc1nnc(-c2ccc(Br)cc2)o1)c1cncc(Br)c1	19	3	4	7	·	·
COc1ccc(C)cc1NC(=O)C(OC(=O)C1=NNC(=O)CC1)c1ccccc1 (stereo not given)	·	83*	8	5	99*	36*
CC1CC(=O)Nc2ccccc2N1C(=O)COc1cc(Cl)ccc1Cl (stereo not given)	·	2	-1	6	·	·
CC(=O)N(/N=C1\Sc2ccccc2C1=O)c1ccccc1C	-35	90*	-24	-5	76*	19*
Cc1cc(Nc2ccccc2Br)n2nc(C)nc2n1	3	46	6	12	·	·
CCOC(=O)N/N=C\c1ccc(OC/C=C/c2ccccc2)c(OC)c1	-6	34	7	0	·	·
CCOC(=O)c1c(NC(=S)NCC2CCCO2)sc(C)c1C (stereo not given)	2	5	-15	-16	·	·
